Laboratory results: ChEMBL document CHEMBL4364238, “Discovery of BNC375, a Potent, Selective, and Orally Available Type I Positive Allosteric Modulator of α7 nAChRs” (ACS Med Chem Lett, 2019)
Converted amounts (≈) assume the structure as drawn. One block for each compound: values may come before it. The source made the active and inactive calls. The calls are words filed in the database; no cut-off is given here.

Key:
[1] = target: Neuronal acetylcholine receptor subunit alpha-7 (Rattus norvegicus) (UniProt Q05941); test: Positive allosteric modulator activity at rat alpha7 nAChR expressed in GH4C1 cells assessed as potentiation of acetylcholine response at 3 uM at -70 mV holding potential preincubated for 30 secs followed by co-application with acetylcholine by automated patch clamp assay; format: cell-based
Chain of Neuronal acetylcholine receptor subunit alpha-7 (Rattus norvegicus) (Q05941 whole entry): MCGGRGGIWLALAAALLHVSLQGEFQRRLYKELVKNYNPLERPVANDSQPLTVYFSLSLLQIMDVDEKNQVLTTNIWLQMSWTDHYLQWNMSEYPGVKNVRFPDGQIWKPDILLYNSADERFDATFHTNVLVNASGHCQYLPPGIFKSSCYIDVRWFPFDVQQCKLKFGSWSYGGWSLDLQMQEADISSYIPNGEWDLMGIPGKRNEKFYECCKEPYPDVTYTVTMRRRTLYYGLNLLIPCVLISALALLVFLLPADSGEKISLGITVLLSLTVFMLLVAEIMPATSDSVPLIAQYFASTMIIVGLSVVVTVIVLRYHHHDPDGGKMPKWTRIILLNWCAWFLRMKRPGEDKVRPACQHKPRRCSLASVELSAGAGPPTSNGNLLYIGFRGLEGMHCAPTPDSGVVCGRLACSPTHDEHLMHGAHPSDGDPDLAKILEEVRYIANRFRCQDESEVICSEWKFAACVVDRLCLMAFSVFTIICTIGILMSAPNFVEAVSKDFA
In short: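 Automated planar patch clamp on stable GH4C1 (rat) cell lines expressing rat α7 nAChR; test compound at 3 μM with an EC₂₀ acetylcholine challenge; percent change in peak current versus acetylcholine alone taken as P₃.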

Mus musculus [2] = test: Reversal of scopolamine-induced memory impairment in mouse assessed as percentage of increase in spontaneous alteration at 10 mg/kg, po administered with compond and scopolamine at 60 mins snd 30 mins respectively prior to test by T-maze test; format: functional; conditions: read-out: INH
In short: (§1)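 Mouse T-maze continuous alternation task with scopolamine-induced impairment of spontaneous alternation; compound given orally in saline-based vehicle with 25% Cremophor ELP over 0.003–10.0 mg/kg; group means compared by one-way ANOVA then Fisher's PLSD, p < 0.05 significant.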

Mus musculus [3] = test: Reversal of scopolamine-induced memory impairment in mouse assessed as increase in spontaneous alteration at 1 mg/kg, po administered with compond and scopolamine at 60 mins and 30 mins respectively prior to test by T-maze test; format: functional; conditions: read-out: INH; in short: as §1
Mus musculus [4] = test: Reversal of scopolamine-induced memory impairment in mouse assessed as increase in spontaneous alteration at 3 mg/kg, po administered with compond and scopolamine at 60 mins and 30 mins respectively prior to test by T-maze test; format: functional; conditions: read-out: INH; in short: as §1
[5] = target: Neuronal acetylcholine receptor subunit alpha-7 (Rattus norvegicus) (UniProt Q05941); test: (§2) Positive allosteric modulatory activity at rat alpha7 nAChR expressed in GH4C1 cells assessed as potentiation of acetylcholine response at 3 uM at -70 mV holding potential preincubated for 30 secs followed by co-application with acetylcholine by manual patch clamp assay; format: cell-based
In short: (§3)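 Conventional manual patch-clamp with a fast-application system on stable GH4C1 cells expressing rat α7 nAChR; currents evoked by acetylcholine with and without test compound; peak-current change relative to acetylcholine alone gives potentiation (P₃ at 3 μM; concentration–response for EC₅₀ and Pmax).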

[6] = target: Neuronal acetylcholine receptor subunit alpha-7 (Rattus norvegicus) (UniProt Q05941); test: as §2, with “assessed as AUC of potentiation of” for “assessed as potentiation of”, “clamp assay relative to potentiation of current response” for “clamp assay”; format: cell-based; in short: as §3
[7] = Lipophilicity, log D of the compound at pH 7.4; format: physicochemical; conditions: buffer
[8] = Solubility of the compound at pH 6.5; format: physicochemical; conditions: buffer
Mus musculus [9] = test: Reversal of scopolamine-induced memory impairment in mouse assessed as increase in spontaneous alteration at 3 to 30 mg/kg, ip administered with compond and scopolamine at 60 mins snd 30 mins respectively prior to test by T-maze test; format: functional, organism-based
In short: (§4)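 Mouse T-maze continuous alternation task; reversal of scopolamine-induced loss of spontaneous alternation after ip or oral doses of 3 and 30 mg/kg; significant doses reported.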

Mus musculus [10] = test: Reversal of scopolamine-induced memory impairment in mouse assessed as spontaneous alteration at 3 to 30 mg/kg, po administered with compond and scopolamine at 60 mins and 30 mins respectively prior to test by T-maze test; format: functional, organism-based; in short: as §4
[11] = Solubility of the compound at pH 2; format: physicochemical; conditions: buffer
[12] = Stability in human liver microsomes assessed as hepatic extraction ratio at 1 uM measured for 45 mins by LC-MS/MS analysis; format: ADME, Microsome; conditions: read-out: ERH
[13] = Stability in mouse liver microsomes assessed as hepatic extraction ratio at 1 uM measured for 45 mins by LC-MS/MS analysis; format: ADME, Microsome; conditions: read-out: ERH
[14] = Apparent permeability in human Caco2 cells; format: ADME, cell-based; conditions: Caco-2
[15] = Plasma clearance in Sprague-Dawley rat at 4 mg/kg administered as single IV bolus dose; format: ADME, organism-based
In short: (§5)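 Single IV bolus of 4.0 mg/kg in male Sprague–Dawley rats; dosing solution 1.1 mg/mL in saline-based vehicle with 0.1 M hydroxypropyl-β-cyclodextrin and 10% (v/v) DMSO; plasma pharmacokinetic parameters derived.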

[16] = Volume of distribution at steady state in Sprague-Dawley rat at 4 mg/kg administered as single IV bolus dose; format: ADME, organism-based; conditions: in vivo, read-out: Vdss; in short: as §5
[17] = Oral bioavailability in Sprague-Dawley rat; format: ADME, organism-based; conditions: in vivo
[18] = Dose normalized AUC (0 to infinity) in Sprague-Dawley rat at 4 mg/kg administered as single IV bolus dose; format: ADME, organism-based; conditions: in vivo; in short: as §5
[19] = Half life in Sprague-Dawley rat plasma at 4 mg/kg administered as single IV bolus dose; format: ADME, organism-based; in short: as §5
Mus musculus [20] = test: Reversal of scopolamine-induced memory impairment in mouse assessed as increase in spontaneous alteration at 0.003 mg/kg, po administered with compond and scopolamine at 60 mins and 30 mins respectively prior to test by T-maze test; format: functional; in short: as §1
Mus musculus [21] = test: Reversal of scopolamine-induced memory impairment in mouse assessed as increase in spontaneous alteration at 0.03 mg/kg, po administered with compond and scopolamine at 60 mins and 30 mins respectively prior to test by T-maze test; format: functional; in short: as §1
Mus musculus [22] = test: Reversal of scopolamine-induced memory impairment in mouse assessed as increase in spontaneous alteration at 0.3 mg/kg, po administered with compond and scopolamine at 60 mins and 30 mins respectively prior to test by T-maze test; format: functional; in short: as §1
[23] = target: Neuronal acetylcholine receptor subunit alpha-7 (Rattus norvegicus, UniProt Q05941); test: Positive allosteric modulatory activity at rat alpha7 nAChR expressed in GH4C1 cells assessed as potentiation of acetylcholine response at -70 mV holding potential preincubated for 30 secs followed by co-application with acetylcholine by manual patch clamp assay; format: cell-based; in short: as §3
Chain of Neuronal acetylcholine receptor subunit alpha-7 (Q05941 whole entry): as above

[24] = target: Neuronal acetylcholine receptor subunit alpha-7 (Rattus norvegicus) (UniProt Q05941); test: Positive allosteric modulatory activity at rat alpha7 nAChR expressed in GH4C1 cells assessed as potentiation of peak current at -70 mV holding potential preincubated for 30 secs followed by co-application with acetylcholine by manual patch clamp assay relative to acetylcholine-induced peak current; format: cell-based; in short: as §3
[25] = target: Neuronal acetylcholine receptor subunit alpha-7 (Rattus norvegicus) (UniProt Q05941); test: (§6) Positive allosteric modulatory activity at rat alpha7 nAChR expressed in GH4C1 cells assessed as AUC of potentiation of peak current at -70 mV holding potential preincubated for 30 secs followed by co-application with acetylcholine by manual patch clamp assay relative to peak current potentiation; format: cell-based; in short: as §3
[26] = target: Neuronal acetylcholine receptor subunit alpha-7 (Rattus norvegicus) (UniProt Q05941); test: as §6, with “of acetylcholine response at 3 uM” for “of peak current”, “by automated” for “by manual”, “to potentiation of” for “to peak”, “current response” for “current potentiation”; format: cell-based

Activity [1]: 2860%
SMILES: CC1(C)[C@@H](CNc2ccc(F)cc2C(F)(F)F)[C@@H]1c1ccc(S(N)(=O)=O)cc1
percent increase in spontaneous alternation at 10 mg/kg (Mus musculus [2]): 79% | percent reversal of scopolamine-induced memory impairment (increase in spontaneous alternation) at 1 mg/kg (Mus musculus [3]): 40% | percent reversal of scopolamine-induced memory impairment at 3 mg/kg (Mus musculus [4]): 39%

Activity [1]: 8170%
SMILES: CC1(C)[C@@H](CNc2ccc(F)cc2OC(F)F)[C@@H]1c1ccc(S(N)(=O)=O)cc1
percent increase in spontaneous alternation at 10 mg/kg (Mus musculus [2]): 51% | percent reversal of scopolamine-induced memory impairment (increase in spontaneous alternation) at 1 mg/kg (Mus musculus [3]): 46% | percent reversal of scopolamine-induced memory impairment at 3 mg/kg (Mus musculus [4]): 16%

Activity [1]: < 100%
SMILES: CC1(C)C(CNC2CCCCC2)C1c1ccc(S(N)(=O)=O)cc1 (racemic)

Activity [1]: 17600%
SMILES: Cc1cc(F)ccc1NC[C@H]1[C@H](c2ccc(S(N)(=O)=O)cc2)C1(C)C

Activity [1]: 3000%
SMILES: CC1(C)C(CNc2cncc(F)c2)C1c1ccc(S(N)(=O)=O)cc1 (racemic)

Activity [1]: 3360%
SMILES: CC1(C)C(CNc2ccc(F)cc2OC(F)F)C1c1ccc(S(N)(=O)=O)cc1 (racemic)

Activity [1]: 720%
SMILES: COc1ccc(Cl)cc1NCC1C(c2ccc(S(=O)(=O)NO)cc2)C1(C)C (racemic)

Activity [1]: Active
SMILES: CCOc1ccc(Cl)cc1NC(=O)C1C(c2ccc(S(N)(=O)=O)cc2)C1(CC)CC (stereo not given)

Activity [1]: < 100%
SMILES: CC(C)(C)c1cc(NCC2C(c3ccc(S(N)(=O)=O)cc3)C2(C)C)no1 (racemic)

Activity [1]: 710% | Activity [5]: 360% | Ratio [6]: 5.6 | logD [7]: 4.2 | solubility [8]: 1.6 to 3.1 µg/mL (≈ 3.68 to 7.13 µM)
SMILES: COc1ccc(Cl)cc1NC(=O)C1C(c2ccc(S(N)(=O)=O)cc2)C12CCCC2 (racemic)
inhibition (Mus musculus [9]): Active | inhibition (Mus musculus [10]): inactive

Activity [1]: 470%
SMILES: Cc1cc(F)ccc1NC[C@@H]1[C@@H](c2ccc(S(N)(=O)=O)cc2)C1(C)C

Activity [1]: 2420%
SMILES: COc1ncccc1NCC1C(c2ccc(S(N)(=O)=O)cc2)C1(C)C (racemic)

Activity [1]: 1160% | logD [7]: 4.2 | solubility [8]: 1.6 to 3.1 µg/mL (≈ 4.05 to 7.85 µM) | solubility [11]: > 100 µg/mL | hepatic extraction ratio at 0.75 h, 1 µM [12]: 0.84 | hepatic extraction ratio at 0.75 h, 1 µM [13]: 0.79 | Papp [14]: 11 ×10⁻⁶ cm/s | clearance [15]: 35 mL/min/kg | Vd [16]: 1.8 L/kg | bioavailability [17]: 62% | AUC/dose [18]: 1.2 µM·h/mg | half-life [19]: 1.2 h | EC50 [23]: 1900 nM | Emax [24]: 1570% | Ratio [25]: 1.7 | Ratio [26]: 3.1
SMILES: COc1ccc(Cl)cc1NC[C@@H]1[C@@H](c2ccc(S(N)(=O)=O)cc2)C1(C)C
inhibition in vivo at 0.003 mg/kg (Mus musculus [20]): -9% | inhibition in vivo at 0.03 mg/kg (Mus musculus [21]): 51% | inhibition in vivo at 0.3 mg/kg (Mus musculus [22]): 62% | percent reversal of scopolamine-induced memory impairment (increase in spontaneous alternation) at 1 mg/kg (Mus musculus [3]): 78% | percent reversal of scopolamine-induced memory impairment at 3 mg/kg (Mus musculus [4]): 78%

Activity [1]: 8660%
SMILES: Cc1cc(F)ccc1NCC1C(c2ccc(S(N)(=O)=O)cc2)C1(C)C (racemic)

Activity [1]: 420%
SMILES: Cc1cc(F)c(F)cc1NC[C@@H]1[C@@H](c2ccc(S(N)(=O)=O)cc2)C1(C)C
percent increase in spontaneous alternation at 10 mg/kg (Mus musculus [2]): 15% | percent reversal of scopolamine-induced memory impairment (increase in spontaneous alternation) at 1 mg/kg (Mus musculus [3]): 8% | percent reversal of scopolamine-induced memory impairment at 3 mg/kg (Mus musculus [4]): 31%

Activity [1]: 460%
SMILES: Cc1ccc(F)cc1NC[C@@H]1[C@@H](c2ccc(S(N)(=O)=O)cc2)C1(C)C
percent increase in spontaneous alternation at 10 mg/kg (Mus musculus [2]): 10% | percent reversal of scopolamine-induced memory impairment (increase in spontaneous alternation) at 1 mg/kg (Mus musculus [3]): -9% | percent reversal of scopolamine-induced memory impairment at 3 mg/kg (Mus musculus [4]): 0%

Activity [1]: 2570 to 9890%
SMILES: CC1(C)C(CNc2ccccc2)C1c1ccc(S(N)(=O)=O)cc1 (racemic)
